Test results: ChEMBL document CHEMBL3792331, “Identification and synthesis of potent and selective pyridyl-isoxazole based agonists of sphingosine-1-phosphate 1 (S1P1)” (Bioorg Med Chem Lett, 2016)

Assays:
Rattus norvegicus [1] = test: Reduction in circulating lymphocytes in Lewis rat at 1 mg/kg, po after 4 hrs; type: functional
Summary of the method: (§1)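 Healthy Lewis rats dosed orally with test article as solution or suspension in vehicle, or vehicle alone. Blood drawn at 4 h and 24 h. Circulating lymphocyte percentage measured by hematology analyzer, expressed as reduction versus the vehicle group. Group average, n = 3–4.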

Plasma = test: Ratio of plasma concentration Lewis rat at 1 mg/kg, po after 4 hrs to plasma concentration Lewis rat at 1 mg/kg, po after 24 hrs; type: ADME, organism-based; conditions: in vivo
Summary of the method: (§2)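 Lewis rats given 1.0 mg/kg orally as solution or suspension in vehicle. Plasma drug concentration measured in blood drawn at 4 h and 24 h; 4 h/24 h ratio taken from these values.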

[2] = Plasma concentration Lewis rat at 1 mg/kg, po after 4 hrs; type: ADME, organism-based; summary of the method: as §2
Rattus norvegicus [3] = test: Reduction in circulating lymphocytes in Lewis rat at 1 mg/kg, po after 24 hrs; type: functional; summary of the method: as §1
[4] = Selectivity index, ratio of EC50 for agonist activity at human S1P3 receptor expressed in EDG3-Ga15-bla HEK293T cell membranes to EC50 for agonist activity at human S1P1 receptor expressed in CHO cell membranes; type: cell-based
Summary of the method: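 S1P3/S1P1 ratio of GTPγ[35S] EC50s. Membranes from EDG3-Ga15-bla HEK293T (S1P3) or S1P1/CHO cells, […], 0.2 nM final [35S]GTP. HEPES pH 7.5 buffer with MgCl2, NaCl, EGTA, DTT, GDP, BSA and saponin. 45 min at room temperature, filtration read-out. Each EC50 taken at 50% of the compound's own Ymax.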

[5] = molecular target: Sphingosine 1-phosphate receptor 1 (Homo sapiens, UniProt P21453); test: Agonist activity at human S1P1 receptor expressed in CHO cell membranes assessed as stimulation of [35S]GTPgamma binding incubated for 45 mins by liquid scintillation counting method
Sphingosine 1-phosphate receptor 1, sequence (P21453 whole entry): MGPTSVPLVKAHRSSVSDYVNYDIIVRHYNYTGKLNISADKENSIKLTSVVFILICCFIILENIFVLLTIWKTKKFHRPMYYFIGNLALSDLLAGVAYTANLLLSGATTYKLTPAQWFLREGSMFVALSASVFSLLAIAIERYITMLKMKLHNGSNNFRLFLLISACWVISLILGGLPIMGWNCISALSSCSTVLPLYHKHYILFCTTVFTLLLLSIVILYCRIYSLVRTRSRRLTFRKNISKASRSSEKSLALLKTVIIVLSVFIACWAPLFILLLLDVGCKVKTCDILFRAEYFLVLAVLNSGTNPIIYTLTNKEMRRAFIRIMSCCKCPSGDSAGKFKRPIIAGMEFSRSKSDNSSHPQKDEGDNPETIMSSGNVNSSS
Summary of the method: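 Membranes from S1P1/CHO cells (S1P1) or EDG3-Ga15-bla HEK293T cells (S1P3), final protein […], with 3-fold compound dilutions. Buffer: 20 mM HEPES pH 7.5, 10 mM MgCl2, 150 mM NaCl, 1 mM EGTA, 1 mM DTT, GDP, 0.1% fatty acid free BSA, saponin. [35S]GTP 0.2 nM final. Room temperature, 45 min. Filtered, washed with water, dried 60 °C. EC50 taken at 50% of each compound's Ymax.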

[6] = Plasma concentration Lewis rat at 1 mg/kg, po after 24 hrs; type: ADME, organism-based; summary of the method: as §2

| SMILES | inhibition in vivo at 1 mg/kg (Rattus norvegicus [1]) [%] | Ratio (Plasma) | concentration at 4 h [2] [nM] | inhibition in vivo at 1 mg/kg (Rattus norvegicus [3]) [%] | Ratio EC50 [4] | EC50 [5] [nM] | concentration at 24 h [6] [nM] |
| --- | --- | --- | --- | --- | --- | --- | --- |
| O=C(O)C1CN(Cc2ccc(-c3noc(-c4onc(-c5ccccc5)c4C(F)(F)F)n3)cc2)C1 | 78 | 3 | 2130 | 91 |  |  |  |
| CCc1c(-c2nc(-c3ccc(CN4CC(C(=O)O)C4)cc3)no2)noc1-c1ccccn1 | 84 | 15 | 972 | 58 | 550 | 3.4 | 64 |
